This note sets out measurements from ChEMBL document CHEMBL2216748 (J Med Chem, 2012).

The source made the active and inactive calls. The calls are words filed in the database; no cut-off is given here.

The target in assay [1] is Histamine N-methyltransferase (Homo sapiens) (UniProt P50135). Briefly: Displacement of 3-(1-methyl-N-(pyridin-2-yl)-2-((4-(N-((S)-6,9,25-trioxo-29-((3aS,4S,6aR)-2-oxohexahydro-1H-thieno[3,4-d]imidazol-4-yl)-8-(4-(3-(trifluoromethyl)-3H-diazirin-3-yl)benzamido)-14,17,20-trioxa-5,10,24-triazanonacosyl)carbamimidoyl)phenylamino)methyl)-1H-benzo[d]imidazole-5-carboxamido)propanoic acid from HNMT in human HepG2 cell lysate after 1 hr by capture compound based LC/MS analysis. In kind it is cell-free. In outline:
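Capture compound MS: 400 μg HepG2 or K562 lysate in capture buffer, precleared with streptavidin beads 30 min at 4 °C. Competition controls preincubated 30 min at 4 °C with free drug (10 μL of 1 mM). Capture compound (10 μL of 50 μM) equilibrated 1 h at 4 °C, UV-irradiated 10 min, streptavidin bead pulldown, on-bead trypsin digestion, nanoLC-MS/MS. Spectral counts compared capture vs competition (t test). HepG2 in quadruplicate, K562 in duplicate.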

The target of assay [2] is T1, Ribosyldihydronicotinamide dehydrogenase [quinone] (Homo sapiens) (UniProt P16083).
T1 sequence (whole entry): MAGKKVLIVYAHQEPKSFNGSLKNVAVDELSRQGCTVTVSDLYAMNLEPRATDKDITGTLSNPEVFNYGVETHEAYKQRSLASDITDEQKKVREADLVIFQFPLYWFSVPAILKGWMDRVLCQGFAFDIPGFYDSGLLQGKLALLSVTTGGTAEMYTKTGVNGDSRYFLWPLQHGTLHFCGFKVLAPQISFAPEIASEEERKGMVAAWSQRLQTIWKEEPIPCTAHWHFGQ
Briefly: Displacement of (S)-N4-(4-(3-(2-((4-carbamimidoylphenylamino)methyl)-1-methyl-N-(pyridin-2-yl)-1H-benzo[d]imidazole-5-carboxamido)propanamido)butyl)-N1-(15-oxo-19-((3aS,4S,6aR)-2-oxohexahydro-1H-thieno[3,4-d]imidazol-4-yl)-4,7,10-trioxa-14-azanonadecyl)-2-(4-(3-(trifluoromethyl)-3H-diazirin-3-yl)benzamido)succinamide from NQO2 in human HepG2 cell lysate at 100 uM after 1 hr by Western blot analysis. In kind it is cell-free. Summed up:
(§1)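 NQO2 capture from HepG2 or K562 lysate, or from pooled human liver microsomes, with capture compound (1 h, 4 °C) after 30 min competitor preincubation. UV cross-linked 10 min and streptavidin pulldown. Detection by Western blot: anti-NQO2 1:500, then HRP anti-rabbit secondary 1:1000.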
In general terms: Immunoblotting shows a protein as a band on a membrane.

Assay [3] addresses T1, Ribosyldihydronicotinamide dehydrogenase [quinone] (Homo sapiens). In words: Displacement of (S)-N4-(4-(3-(2-((4-carbamimidoylphenylamino)methyl)-1-methyl-N-(pyridin-2-yl)-1H-benzo[d]imidazole-5-carboxamido)propanamido)butyl)-N1-(15-oxo-19-((3aS,4S,6aR)-2-oxohexahydro-1H-thieno[3,4-d]imidazol-4-yl)-4,7,10-trioxa-14-azanonadecyl)-2-(4-(3-(trifluoromethyl)-3H-diazirin-3-yl)benzamido)succinamide from NQO2 in human K562 cell lysate at 100 uM after 1 hr by Western blot analysis. In kind it is cell-free. Summed up: as §1

Assay [4] has the same target. In words: Displacement of (S)-N4-(4-(3-(2-((4-carbamimidoylphenylamino)methyl)-1-methyl-N-(pyridin-2-yl)-1H-benzo[d]imidazole-5-carboxamido)propanamido)butyl)-N1-(15-oxo-19-((3aS,4S,6aR)-2-oxohexahydro-1H-thieno[3,4-d]imidazol-4-yl)-4,7,10-trioxa-14-azanonadecyl)-2-(4-(3-(trifluoromethyl)-3H-diazirin-3-yl)benzamido)succinamide from NQO2 in human liver microsomes after 1 hr by Western blot analysis. The note with it: Microsome. Summed up:
as §1

The target is the same in assay [5]. In words: Displacement of 3-(1-methyl-N-(pyridin-2-yl)-2-((4-(N-((S)-6,9,25-trioxo-29-((3aS,4S,6aR)-2-oxohexahydro-1H-thieno[3,4-d]imidazol-4-yl)-8-(4-(3-(trifluoromethyl)-3H-diazirin-3-yl)benzamido)-14,17,20-trioxa-5,10,24-triazanonacosyl)carbamimidoyl)phenylamino)methyl)-1H-benzo[d]imidazole-5-carboxamido)propanoic acid from NQO2 in human liver microsomes after 1 hr by Western blot analysis. The note with it: Microsome. Summed up:
as §1
A general note: Liver microsomes are vesicles of endoplasmic reticulum, rich in cytochrome P450 enzymes.

For assay [6] the target is unchanged. In words: Displacement of (S)-N4-(2-(4-(4-(4-methyl-3-(4-(pyridin-3-yl)pyrimidin-2-ylamino)phenylcarbamoyl)benzyl)piperazin-1-yl)ethyl)-N1-(15-oxo-19-((3aS,4S,6aR)-2-oxohexahydro-1H-thieno[3,4-d]imidazol-4-yl)-4,7,10-trioxa-14-azanonadecyl)-2-(4-(3-(trifluoromethyl)-3H-diazirin-3-yl)benzamido)succinamide from human recombinant NQO2 after 1 hr by silver staining-based SDS PAGE analysis. Summed up: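 Human recombinant NQO2 (1 μg) was preincubated 30 min at 4 °C with competitor, then capture compound was added at 5 μM final (competitors 100 μM final) and equilibrated 1 h at 4 °C. Samples were UV-irradiated 10 min, pulled down on streptavidin beads and resolved by silver-stained SDS-PAGE.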

Assay [7] can be described thus: Inhibition of human alpha thrombin using Boc-Val-Pro-Arg-AMC as substrate after 2 hrs by fluorometric analysis. Summed up:
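Human α-thrombin at 5.5 ng/mL final with Boc-Val-Pro-Arg-AMC (15 μM) in 50 mM Tris pH 7.5, 150 mM NaCl, 0.05% Tween 20. Compound tested as 16 two-fold dilutions in DMSO, 2.5 mM to 75 nM. Incubated 2 h at room temperature; fluorescence read at ex 355, em 460 nm for percent inhibition.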

Sequence of Histamine N-methyltransferase (Homo sapiens) (P50135 whole entry): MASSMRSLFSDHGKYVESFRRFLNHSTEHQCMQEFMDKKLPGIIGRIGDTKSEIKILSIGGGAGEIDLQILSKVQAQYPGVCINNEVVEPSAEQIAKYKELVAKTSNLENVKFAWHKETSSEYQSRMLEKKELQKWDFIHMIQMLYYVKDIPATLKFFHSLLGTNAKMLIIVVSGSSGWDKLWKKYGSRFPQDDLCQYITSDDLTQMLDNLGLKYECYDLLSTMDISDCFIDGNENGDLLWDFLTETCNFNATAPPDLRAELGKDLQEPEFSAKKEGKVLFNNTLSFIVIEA

As to `Cn1c(CNc2ccc(C(=N)N)cc2)nc2cc(C(=O)N(CCC(=O)O)c3ccccn3)ccc21` [DABIGATRAN], the outcome in assay [1], in assay [2], in assay [3], in assay [4], in assay [5] and in assay [6] was Active. In assay [7], this compound returned an IC50 of 13.8 nM.

What is called IC50 is the concentration needed to halve the response being measured. High values mean a need for much substance, low ones inhibition by little substance.
